Screening results from PubChem BioAssay.
Rows were chosen to be rich in hits. Some 2% of all compounds tested hit in one or more screens of this group.
C2C12 statin: suppressors of statin myotoxicity in C2C12 myotubes, primary screen, cell-based, single point, plate reader; C2C12 myotubes + simvastatin, ATP luminescence, 48 h; scaled: DMSO 0, geranylgeraniol control 100; rescue of ATP level, % at 7.49 µM; actives 0.78% (n = 330,000);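 active = mean ATP rescue above about 67%, or every replicate alone reaching that limit, limit read from the data, passing the limit was not always enough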;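 note: myotubes were challenged with 10 µM simvastatin during compound exposure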
CDK5 inh: inhibitors of human CDK5/p35 kinase, primary screen, biochemical, single concentration | Recombinant CDK5/p35, ADP-Glo luminescence, 60 min | inhibition, % at 10 µM | actives 0.01% (n = 330,000) | AID 488839, 2010;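 active = highest replicate inhibition of at least 50% and at least 75% of replicates reaching 50%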;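 note: plate controls were DMSO neutral control for no effect and GW8510 at 10 µM for full effect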
dFosB act-1: activators of delta FosB homodimer, primary screen, biochemical, fluorescence polarization, TAMRA-CDK5 oligo, single point; Protein FosB (Mus musculus), P13346; purified delta FosB; percent of positive-control signal above neutral wells; activation, % at 25 µM; actives 0.99% (n = 340,000); AID 493131, 2011;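 active = mean activation above about 17%, with every replicate also reaching it, limit read from the data, passing the limit was not always enough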
Target sequence (P13346 whole entry, looked up): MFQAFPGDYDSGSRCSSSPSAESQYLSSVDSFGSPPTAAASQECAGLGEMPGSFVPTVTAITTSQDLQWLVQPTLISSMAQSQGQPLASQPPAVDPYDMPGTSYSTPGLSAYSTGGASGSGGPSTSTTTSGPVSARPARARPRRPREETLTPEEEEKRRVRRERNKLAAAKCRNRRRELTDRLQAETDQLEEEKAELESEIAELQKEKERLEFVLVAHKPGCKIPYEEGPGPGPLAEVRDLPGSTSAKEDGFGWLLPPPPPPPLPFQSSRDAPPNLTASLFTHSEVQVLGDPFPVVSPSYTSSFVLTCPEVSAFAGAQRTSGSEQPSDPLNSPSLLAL
CAL PDZ FP-1: CAL PDZ peptide-binding inhibitors, primary screen, biochemical, fluorescence polarization, Cer-tagged CAL PDZ, HTS. actives 0.02% (n = 330,000). Golgi-associated PDZ and coiled-coil motif-containing protein (Homo sapiens), Q9HD26. AID 504414, 2011. purified CAL PDZ, TMR-peptide fluorescence polarization, 1 h. inhibition, % at 20 µM;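 active = highest replicate inhibition of at least 40%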;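 note: plate controls were DMSO neutral control wells for no effect and unlabeled competitor peptide control wells for full effect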
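Assay system – tagged CAL PDZ protein CerCALP, purified · Timing – 1 h at RT · Compound – single point, 20 µM · Measured by – fluorescence polarization from S- and P-plane intensities, G-factor corrected · Evaluation – inhibition from polarization loss · Probe or stimulus – TMR reporter peptide T*-PRC34 · Buffer or medium – pH 7.4 phosphate-saline buffer, reducing agent, detergent, IgG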
S100A4 inh HTS: inhibitors of S100A4-myosin IIA peptide binding, primary screen, biochemical, fluorescence polarization, TAMRA-MyoIIA peptide. Protein S100-A4 (Homo sapiens), P26447. inhibition, % at 10.7 µM. actives 0.14% (n = 360,000). AID 652163, 2013;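 active = mean inhibition of at least 70% across replicates, with every replicate also reaching that level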
Target sequence (P26447 whole entry, looked up): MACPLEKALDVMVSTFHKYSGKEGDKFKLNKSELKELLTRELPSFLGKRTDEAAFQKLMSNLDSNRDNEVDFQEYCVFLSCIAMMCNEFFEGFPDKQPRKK
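Test system: S100A4 monomer protein; Medium: HEPES pH 7.2 with CaCl2, KCl, NaCl, DTT, Triton; Probe or stimulus: TAMRA-labelled myosin IIA heavy-chain peptide probe, 5 nM; Doses: one dose per compound; Times: polarization read 5 min after assay mix addition, stable 5–60 min; Benchmarks: neutral control DMSO, positive control TFP.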
CAL PDZ FP-2: untagged CAL PDZ binding inhibitors, primary screen, biochemical, fluorescence polarization, HTS; actives 0.92% (n = 300,000); inhibition, % at 24.9 µM; purified CAL PDZ, TMR-peptide fluorescence polarization, 1 h;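 active = mean inhibition of at least 30% with at least half of replicates also reaching 30%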;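 note: 0% = DMSO neutral control and 100% = excess unlabeled competitor peptide PRC23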
dFosB act-2: activators of mouse delta FosB DNA binding, confirmation, biochemical, fluorescence polarization, TAMRA-CDK5 oligo, cherry-picked samples; shares compounds with dFosB act-1; purified delta FosB; normalised: neutral wells 0, positive control 100; activation, % at 24.9 µM; 2,400 tested, under 10 active;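 active = highest replicate activation at or above 34% and every replicate reaching that threshold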;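 note: higher polarization means more probe DNA bound by delta FosB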
* hit, by the source's call; . = no result shown.

SMILES	C2C12 statin	CDK5 inh	dFosB act-1	CAL PDZ FP-1	S100A4 inh HTS	CAL PDZ FP-2	dFosB act-2
COC(=O)c1ccc(NC(=O)CNC(=O)c2sc3ccccc3c2Cl)cc1	1.2	-1.2	53.5*	-0.7	-2.4	0.3	3.1
N#Cc1ccc(-c2ccc([C@H]3[C@H]4CN(C(=O)C5CCCCC5)CC(=O)N4[C@H]3CO)cc2)cc1	.	.	.	.	3.4	.	.
Cc1ccccc1NC(=O)CSc1nc2scc(C)c2c(=O)[nH]1	-4.4	-1.9	27.5*	-3.2	0.8	-0.3	3.0
Cc1ccc(NC(=O)CCCc2c[nH]c3ccccc23)nc1	0.0	-0.4	6.8	-2.1	1.6	3.5	.
CC(=O)O[C@]1(C(C)=O)CCC2C3CCC4=C/C(=N/OCC(=O)O)CC[C@]4(C)C3CC[C@@]21C (stereo not given in full)	5.0	0.8	-10.8	-1.6	24.9	-1.1	.
O=C1CC(c2cccc(Cl)c2)Cc2nc(N3CCN(c4ccccc4)CC3)ncc21 (stereo not given)	-12.6	0.4	-8.3	-2.3	.	4.3	.
C[C@@H]1CN([C@@H](C)CO)C(=O)c2cc(NS(=O)(=O)c3cccs3)ccc2O[C@@H](C)CCCCO[C@H]1CN(C)S(=O)(=O)c1ccc(F)cc1	.	.	.	.	-12.3	.	.
CC(=O)n1cc(/C=N/NC(=O)c2ccccc2O)c2ccccc21	-9.6	-1.6	28.7*	-2.8	1.0	-15.9	3.1
O=C(Nc1ccc(NC(=O)c2sc3ccccc3c2Cl)cc1Cl)c1ccco1	.	-0.9	41.0*	0.7	.	-2.3	3.2
CCOc1c(C)cnc2c1c(=O)n(Cc1c(F)cccc1Cl)c(=O)n2C	18.8	-1.2	-5.9	-1.2	-6.6	.	.
O=C(O)c1cccc(S(=O)(=O)NCc2cccs2)c1	2.5	1.3	1.5	-0.2	.	2.7	.
COc1ccc(OC)c(NC(=O)Cn2cc(C#N)c3cc(Br)ccc32)c1	-1.1	1.5	25.6*	-0.2	.	.	3.4
COc1ccc(N(CC(=O)NC2CCS(=O)(=O)C2)S(=O)(=O)c2ccc(Cl)c(Cl)c2)cc1 (stereo not given)	4.5	0.0	43.2*	-1.3	-5.1	-19.5	2.5
CC(C)C[C@H](NC(=O)c1nc[nH]c1C(=O)NCCCCCNC(=O)OC(C)(C)C)C(=O)OCc1ccccc1	-3.6	2.2	-9.5	0.1	-0.8	-1.2	.
N#C[C@@H]1[C@@H](c2ccc(C#Cc3cccc(F)c3)cc2)[C@H](CO)N1C(=O)C1CCCC1	53.5	.	.	.	-13.4	.	.
Cc1ccc(C(=O)NNC(=O)CSc2nnc3c(n2)[nH]c2ccc(F)cc23)cc1	-1.8	1.5	-0.6	-3.1	.	-5.4	.
COc1ccc(CC(=O)OCC(=O)Nc2ccc(C(=O)Nc3ccc(OC)cc3)cc2)cc1	.	1.5	22.4*	-18.6	-1.5	-0.6	6.1
COc1ccc(NC(=O)Cn2cc(C#N)c3ccccc32)cc1	.	1.8	41.7*	0.4	-4.7	-0.9	1.8
Cc1ccc(-c2c(C(=O)N/N=C/c3cccc(Cl)c3)nnn2-c2nonc2N)cc1	-0.4	-3.4	46.9*	-2.2	-44.1	-4.3	6.3
Cc1ccc(C(=O)Nc2cccc(C(F)(F)F)c2)cc1NC(=O)c1nccn1C	-11.8	4.2	26.6*	0.0	3.4	-1.9	-0.7
O=C(c1ccc(Cn2c(=S)[nH]c3ccc(Br)cc3c2=O)cc1)N1CCN(C2CCCCC2)CC1	4.1	0.0	31.0*	-1.1	-5.8	28.7	4.6
O=c1ccc2c(-c3ccccc3)c3ccc(O)cc3oc-2c1	15.3	1.0	-42.7	.	-6.4	-11.4	.
CN(C)CCCN(C(=O)/C=C/c1cccs1)c1nc2ccc(F)cc2s1	-1.5	-0.8	-109.2	-3.2	-4.5	1.5	.
CN(C)CCCNc1cc(-c2ccccc2)nc2cc(-c3cccc(F)c3)nn12	-44.5	0.6	56.4*	-9.6	-5.9	-14.1	2.2
CCN(CC)c1ccc(C(=O)NNC(=O)CN2C(=O)NC3(CCCCC3)C2=O)cc1	0.9	-2.7	2.2	-1.7	-3.6	-1.6	.
SMILES	C2C12 statin	CDK5 inh	dFosB act-1	CAL PDZ FP-1	S100A4 inh HTS	CAL PDZ FP-2	dFosB act-2
CC(C)c1ccc(NC(=O)Nc2nc(C(N)C(C)C)cs2)cc1 (stereo not given)	-7.3	.	.	.	-6.2	.	.
COc1ccccc1NC(=O)c1cc(S(=O)(=O)N2CCc3ccccc32)ccc1F	-1.4	-1.7	30.2*	-0.6	1.8	-0.6	5.1
CCN(CC)CC(=O)NC12CC3CC(CC(C3)C1)C2	.	-1.3	4.6	0.6	.	1.6	.
C[C@H](CO)N1C[C@H](C)[C@H](CN(C)Cc2ccncc2)OCCCC[C@H](C)Oc2ccc(NC(=O)C3CCCCC3)cc2C1=O	10.6	.	.	.	4.7	.	.
CC(=O)c1ccc(N2C(=NC(=O)COc3ccccc3)SC3CS(=O)(=O)CC32)cc1 (stereo not given)	5.3	-2.3	-7.5	-1.4	2.8	-1.0	.
O=C(N=c1ccn(-c2nc3ccccc3nc2NS(=O)(=O)c2ccc(Cl)cc2)cc1)c1cccs1	.	1.1	31.4*	-2.7	-1.0	-4.0	3.0
COc1ccc(N=C2SCC(c3ccc([N+](=O)[O-])cc3)=NN2CCO)cc1	.	-0.8	1.3	-0.2	1.6	-2.3	.
COc1cccc(-c2cc(C(=O)Nc3cnn(Cc4ccccc4C)c3)no2)c1	13.3	-0.9	43.1*	.	.	0.6	0.7
C[C@@H]1CN([C@H](C)CO)C(=O)c2cc(NC(=O)Nc3ccc(F)cc3)ccc2O[C@@H](C)CCCCO[C@H]1CN(C)S(=O)(=O)c1ccccc1	.	.	.	.	5.0	.	.
CCSc1ccc(C(=O)Nc2ccc(Br)cn2)cc1[N+](=O)[O-]	.	-0.7	18.8*	0.0	-4.5	38.6*	-6.8
CCCCSc1nc(C)nc2c1c(=O)n(C)c(=O)n2C	-15.2	0.5	-0.8	-0.8	2.3	3.6	.
COc1ccc(NC(=O)c2cc(-c3ccc(F)cc3OC)n[nH]2)c(OC)c1	10.5	.	.	.	9.5	.	.
COc1cc(NS(=O)(=O)c2ccc(NC(=S)NC(=O)c3sc4ccccc4c3Cl)cc2)nc(OC)n1	.	-1.4	-3.0	-3.3	.	-2.6	.
COc1ccc(Cl)cc1CN1C(=O)NC2(CCCCCC2)C1=O	0.3	-6.9	-15.9	-0.9	1.8	-4.5	.
CCOc1cc2[nH]c(=O)n(CCc3ccc(OC)c(OC)c3)c(=O)c2cc1OCC	-11.7	-0.7	25.3*	-0.9	.	3.8	-13.3
